In ChEMBL document CHEMBL1153324, “Potent inhibitors of Huntingtin protein aggregation in a cell-based assay” (Bioorg Med Chem Lett, 2009):

target: T1, Huntingtin (Homo sapiens, UniProt P42858); experiment: Inhibition of Huntingtin protein aggregation by cell based assay; details: not given
How it was run: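 Stable transfectants express mutant huntingtin fused to mCFP from a tet-regulatable gene. Cells are seeded in 96-well format and treated with compound for 72 h. Controls are 2 μg/mL doxycycline and 0.1% DMSO (no dox). Aggregation is scored as the presence and magnitude of fluorescent intracellular inclusions (% cells with aggregates, aggregates per cell), and an IC50 is derived.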

T1 sequence (P42858 whole entry, the tested form may be a part): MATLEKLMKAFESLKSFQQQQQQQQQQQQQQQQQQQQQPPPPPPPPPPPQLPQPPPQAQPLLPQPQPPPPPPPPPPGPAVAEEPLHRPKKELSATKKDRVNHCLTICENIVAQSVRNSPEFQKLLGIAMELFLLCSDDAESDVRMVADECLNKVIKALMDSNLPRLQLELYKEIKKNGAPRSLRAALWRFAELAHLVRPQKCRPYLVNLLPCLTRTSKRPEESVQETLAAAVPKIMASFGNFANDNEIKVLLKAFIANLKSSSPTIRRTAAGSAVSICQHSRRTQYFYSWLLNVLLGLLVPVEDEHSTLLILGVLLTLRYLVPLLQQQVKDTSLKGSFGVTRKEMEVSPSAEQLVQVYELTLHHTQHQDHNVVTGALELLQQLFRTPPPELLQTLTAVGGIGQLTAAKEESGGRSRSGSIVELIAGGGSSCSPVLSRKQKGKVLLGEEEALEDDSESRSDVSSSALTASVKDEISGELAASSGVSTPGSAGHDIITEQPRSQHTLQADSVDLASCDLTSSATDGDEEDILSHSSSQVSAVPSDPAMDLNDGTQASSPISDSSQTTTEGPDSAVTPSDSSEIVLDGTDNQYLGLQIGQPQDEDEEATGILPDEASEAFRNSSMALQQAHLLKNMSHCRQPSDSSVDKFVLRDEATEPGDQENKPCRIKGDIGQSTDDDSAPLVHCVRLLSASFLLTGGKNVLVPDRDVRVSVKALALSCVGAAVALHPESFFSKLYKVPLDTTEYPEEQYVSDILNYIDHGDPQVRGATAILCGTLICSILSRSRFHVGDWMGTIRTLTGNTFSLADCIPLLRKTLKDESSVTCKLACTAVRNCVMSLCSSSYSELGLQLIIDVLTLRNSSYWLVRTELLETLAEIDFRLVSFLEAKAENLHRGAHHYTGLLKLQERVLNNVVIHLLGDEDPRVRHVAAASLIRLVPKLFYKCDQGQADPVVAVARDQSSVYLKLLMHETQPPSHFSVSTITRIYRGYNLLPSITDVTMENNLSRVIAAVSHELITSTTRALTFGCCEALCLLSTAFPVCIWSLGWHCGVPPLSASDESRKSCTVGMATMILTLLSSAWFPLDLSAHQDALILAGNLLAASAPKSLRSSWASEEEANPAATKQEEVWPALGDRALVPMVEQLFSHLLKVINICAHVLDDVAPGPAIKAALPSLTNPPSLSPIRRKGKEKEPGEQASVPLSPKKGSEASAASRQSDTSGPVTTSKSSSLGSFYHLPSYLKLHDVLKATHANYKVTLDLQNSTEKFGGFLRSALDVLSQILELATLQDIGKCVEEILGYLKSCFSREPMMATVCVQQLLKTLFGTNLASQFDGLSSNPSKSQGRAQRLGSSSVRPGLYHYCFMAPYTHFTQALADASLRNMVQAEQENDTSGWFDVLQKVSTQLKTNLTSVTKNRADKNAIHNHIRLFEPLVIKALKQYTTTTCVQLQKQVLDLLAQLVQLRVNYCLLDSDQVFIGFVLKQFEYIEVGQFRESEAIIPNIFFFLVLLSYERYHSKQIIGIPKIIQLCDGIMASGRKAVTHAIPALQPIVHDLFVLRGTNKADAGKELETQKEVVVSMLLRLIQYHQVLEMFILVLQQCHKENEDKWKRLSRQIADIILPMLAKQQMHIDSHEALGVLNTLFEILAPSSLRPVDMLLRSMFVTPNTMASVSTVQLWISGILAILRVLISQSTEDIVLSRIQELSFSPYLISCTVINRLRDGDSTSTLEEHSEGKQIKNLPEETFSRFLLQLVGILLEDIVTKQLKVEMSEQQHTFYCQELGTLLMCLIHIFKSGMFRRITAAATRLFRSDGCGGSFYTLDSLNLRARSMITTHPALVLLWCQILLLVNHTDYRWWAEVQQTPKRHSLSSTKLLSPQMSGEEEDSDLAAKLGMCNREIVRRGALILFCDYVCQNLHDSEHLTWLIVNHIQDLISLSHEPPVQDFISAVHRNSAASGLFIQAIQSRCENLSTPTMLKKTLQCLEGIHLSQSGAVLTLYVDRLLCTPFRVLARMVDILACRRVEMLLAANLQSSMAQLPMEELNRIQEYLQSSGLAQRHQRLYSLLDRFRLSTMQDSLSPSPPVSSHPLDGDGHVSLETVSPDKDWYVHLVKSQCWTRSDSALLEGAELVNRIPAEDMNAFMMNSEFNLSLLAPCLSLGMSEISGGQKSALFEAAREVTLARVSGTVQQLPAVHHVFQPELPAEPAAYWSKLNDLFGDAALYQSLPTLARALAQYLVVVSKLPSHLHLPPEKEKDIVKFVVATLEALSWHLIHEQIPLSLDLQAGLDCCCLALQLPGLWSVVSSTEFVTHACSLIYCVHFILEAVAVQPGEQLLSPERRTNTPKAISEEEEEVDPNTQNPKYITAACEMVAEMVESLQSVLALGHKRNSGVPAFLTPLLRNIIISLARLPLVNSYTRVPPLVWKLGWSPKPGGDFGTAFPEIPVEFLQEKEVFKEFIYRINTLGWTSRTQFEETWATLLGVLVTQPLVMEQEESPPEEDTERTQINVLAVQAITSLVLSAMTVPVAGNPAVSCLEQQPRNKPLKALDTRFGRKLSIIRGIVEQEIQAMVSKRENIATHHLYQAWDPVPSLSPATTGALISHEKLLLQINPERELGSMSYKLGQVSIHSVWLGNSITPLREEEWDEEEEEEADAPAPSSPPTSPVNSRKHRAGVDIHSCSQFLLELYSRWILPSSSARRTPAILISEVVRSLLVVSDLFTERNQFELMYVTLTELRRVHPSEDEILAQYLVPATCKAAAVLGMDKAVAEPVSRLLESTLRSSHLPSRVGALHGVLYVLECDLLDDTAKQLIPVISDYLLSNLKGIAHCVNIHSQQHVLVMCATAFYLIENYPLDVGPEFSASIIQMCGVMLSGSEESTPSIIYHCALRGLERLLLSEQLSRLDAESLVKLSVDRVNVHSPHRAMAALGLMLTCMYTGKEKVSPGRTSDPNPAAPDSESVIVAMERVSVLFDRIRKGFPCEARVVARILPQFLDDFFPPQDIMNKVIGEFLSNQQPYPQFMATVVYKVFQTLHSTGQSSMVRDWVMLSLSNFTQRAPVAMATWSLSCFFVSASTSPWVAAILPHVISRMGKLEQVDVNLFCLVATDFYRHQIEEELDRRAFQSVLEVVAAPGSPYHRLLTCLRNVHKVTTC

`Clc1ccc(CCNc2ncnc3ccc(Br)cc23)cc1` was tested. Which IC50 did it give?
Its IC50 is “Not Active”.

Which IC50 does the source give for `Fc1ccc2ncnc(NCCc3ccc(Cl)cc3)c2c1` here?
The IC50 was “Not Active”.

Which IC50 does the source give for `Clc1ccc2ncnc(NCCc3ccc(Oc4ccccc4)cc3)c2c1` here?
Its IC50 is “Not Active”.

How did the IC50 turn out when `Clc1ccc2ncnc(NCCc3ccc(OC4CCCC4)cc3)c2c1` was run?
Its IC50 is “Not Active”.

How did the IC50 turn out when `Brc1ccc2ncnc(N3CCN(Cc4ccc5c(c4)OCO5)CC3)c2c1` was run?
The IC50 was “Not Active”.

With `Clc1ccc2ncnc(NCCc3ccc(OCc4ccccc4)cc3)c2c1` as the molecule, how does the IC50 read?
The IC50 was “Not Active”.

Which IC50 does the source give for `Nc1ccc2ncnc(NCCc3ccc(Oc4ccccc4)cc3)c2c1` here?
Its IC50 is “Not Active”.

same assay, conditions: read-out: IC50

How did the IC50 turn out when `Clc1ccc(CCNc2ncnc3ccc(Cl)cc23)cc1` was run?
Its IC50 is 3.44 µM.

How did the IC50 turn out when `Clc1ccc(CCNc2ncnc3ccccc23)cc1` was run?
Its IC50 is 10.5 µM.

Which IC50 does the source give for `Fc1ccc2ncnc(N3CCN(Cc4ccc5c(c4)OCO5)CC3)c2c1` here?
Its IC50 is greater than 10 µM.

With `CCN1CCN(c2ncnc3ccc(F)cc23)CC1` as the molecule, how does the IC50 read?
Its IC50 is 5.26 µM.

`CCN1CCN(c2ncnc3ccc(Cl)cc23)CC1` was tested. Which IC50 did it give?
The IC50 was 3.63 µM.

Which IC50 does the source give for `CCCNc1ncnc2ccc(Br)cc12` here?
The IC50 was 8.13 µM.

With `CCN1CCN(c2ncnc3ccccc23)CC1` as the molecule, how does the IC50 read?
The IC50 was greater than 10 µM.

Which IC50 does the source give for `CN1CCN(c2ncnc3ccc(F)cc23)CC1` here?
Its IC50 is greater than 10 µM.

`Oc1ccc(CCNc2ncnc3ccc(Cl)cc23)cc1` was tested. Which IC50 did it give?
The IC50 was 0.71 µM.

How did the IC50 turn out when `CN1CCN(c2ncnc3ccc(Cl)cc23)CC1` was run?
Its IC50 is greater than 10 µM.

How did the IC50 turn out when `Clc1ccc2ncnc(N3CCN(Cc4ccc5c(c4)OCO5)CC3)c2c1` was run?
Its IC50 is 1.07 µM.

Which IC50 does the source give for `Oc1ccc(CCNc2ncnc3ccc(F)cc23)cc1` here?
Its IC50 is 6.38 µM.

Which IC50 does the source give for `c1ccc2c(N3CCN(Cc4ccc5c(c4)OCO5)CC3)ncnc2c1` here?
Its IC50 is greater than 10 µM.

With `Oc1ccc(CCNc2ncnc3ccccc23)cc1` as the molecule, how does the IC50 read?
Its IC50 is greater than 15.8 µM.

Which IC50 does the source give for `CCOC(=O)COc1ccc(CCNc2ncnc3ccc(Cl)cc23)cc1` here?
Its IC50 is 4.48 µM.

For `C=CCNc1ncnc2ccc(Br)cc12`, which IC50 is on record?
Its IC50 is 5.36 µM.

With `Brc1ccc2ncnc(NCc3ccccc3)c2c1` as the molecule, how does the IC50 read?
Its IC50 is 6.13 µM.

Which IC50 does the source give for `CCN1CCN(c2ncnc3ccc(Br)cc23)CC1` here?
Its IC50 is 2.21 µM.

How did the IC50 turn out when `CN1CCN(c2ncnc3ccc(Br)cc23)CC1` was run?
The IC50 was 1.31 µM.

Which IC50 does the source give for `Oc1ccc(CCNc2ncnc3ccc(Br)cc23)cc1` here?
Its IC50 is 1.11 µM.

For `CN1CCN(c2ncnc3ccccc23)CC1`, which IC50 is on record?
Its IC50 is greater than 10 µM.

How did the IC50 turn out when `Brc1ccc2ncnc(N3CCNCC3)c2c1` was run?
Its IC50 is 2.74 µM.

target: T1, Huntingtin; experiment: Inhibition of Huntingtin protein aggregation by yeast based assay; details: not given

`CCCNc1ncnc2ccc(Br)cc12` was tested. Which EC50 did it give?
Its EC50 is 50 µM.

How did the EC50 turn out when `C=CCNc1ncnc2ccc(Br)cc12` was run?
The EC50 was 50 µM.

Which EC50 does the source give for `Brc1ccc2ncnc(NCc3ccccc3)c2c1` here?
The EC50 was 50 µM.
